We go through three compounds from publication PMC8012241 (Alzheimer's & Dementia : Translational Research & Clinical …, 2021).

Peptide text beside a SMILES is read from it.

The target in data set [1] is solid insoluble form Aβ42 (s‐Aβ42) (Homo sapiens, UniProt P05067). The data set can be described thus: Proteolysis of solid insoluble s-Aβ42 by the peptide. It is filed as biochemical. As to conditions: over 7 days; 27% with peptide minus 17% without. The gist of the method:
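s-Aβ42 (0.3 mg), washed with CH3CN and CH3OH, was incubated with or without peptide (1 mM final) with HSA (0.125% w/v) in PBS at 37°C for 7 days, at five times the a-Aβ42 scale. HPLC was run daily and fragments were identified by ESI-MS. Solid weight was recorded on day 0 and day 7. The net decrease ratio is the with-peptide decrease minus the without-peptide decrease.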

The nature of data set [2]: Plasma clearance following intravenous bolus injection. The format is in vivo, Male Wistar/ST rats. The conditions noted are these: rat.
Data set [3] is described as follows: Plasma level and brain uptake following intraperitoneal and nasal administration. The format is in vivo, male ddY mice. The conditions noted are these: mouse; for AUC(0-t): male, ddY, 1 mg. The gist of the method: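 Male ddY mice (25 g) received 1 mg of peptide either intranasally into the left nostril (100 mg/mL in PBS, 10 µL) or intraperitoneally (10 mg/mL in PBS). Blood was drawn at 5, 15 and 30 min. Brains were taken at 30 min after saline/heparin cardiac perfusion. Plasma and brain homogenate were extracted with methanol and assayed by positive-mode LC/MS on C18 (acetonitrile:0.1% acetic acid 10/90). AUC was computed to 30 min.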

The next data set deals with A549 cells. As to the kind of experiment: Effect on the growth of A549 cells. It is filed as cell-based, human. As to conditions: 72 hours. The gist of the method:
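A549 cells were grown in DMEM with 10% FBS and penicillin/streptomycin at 37°C in 5% CO2, then seeded at 4 x 10^3 cells/well. After 24 h the medium was replaced and cells were treated with 0.2 mM test peptide, 0.2 mM FLAG peptide or 4 µM cisplatin for 72 h. WST-8 was added for 1 h. Absorbance was read at 450 nm against a 620 nm reference.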

Data set [4] in a line: In vitro stability in plasma and whole blood. It is filed as in vitro ADME. As to conditions: data not shown.
The target in data set [5] is authentic soluble form Aβ42 (a‐Aβ42) (Homo sapiens, UniProt P05067). The conditions noted are these: cleaved in the central region; cited from earlier work.
Sequence of authentic soluble form Aβ42 (a‐Aβ42) (P05067 672-713): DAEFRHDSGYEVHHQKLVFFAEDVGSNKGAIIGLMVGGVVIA
The next data set relates to amyloid beta 42 (Aβ42). As to conditions: serine protease inhibitor AEBSF; cited from earlier work.
Where [6] appears, read: male, Wistar/ST, plasma, iv, 2 mg/animal.

Sequence of solid insoluble form Aβ42 (s‐Aβ42) (P05067 672-713): as above

For the compound `CC[C@H](C)[C@H](NC(=O)[C@H](CCSC)NC(=O)[C@H](CCCNC(=N)N)NC(=O)[C@H](Cc1ccc(O)cc1)NC(=O)[C@H](C)NC(=O)[C@H](CCC(N)=O)NC(=O)CNC(=O)[C@H](CCCCN)NC(=O)[C@@H](N)CO)C(=O)O` [ANA‐TA9] (H-SKGQAYRMI-OH), in data set [1], the “decreasing ratio of s‐Aβ42 by ANA‐TA9 (corrected for incubation without peptide)” value is listed as 10%. In data set [2] (setting [6]), this compound gave an AUC of 124 ng·h/mL and a clearance of 270 mL/min. Also, the “initial half‐life in plasma” value in data set [2] (i.v. bolus 2 mg/head, LC/MS) is 10 s. Further, the “plasma concentration post‐injection” value in data set [2] (i.v. bolus 2 mg/head, within 15 minutes post-injection, LC/MS) is recorded as “below the detection limit”. The compound further showed an AUC(0-t) in data set [3] (inhaled or intranasal) of 27.2 ng·h/mL. Also, in data set [3] (ip), the AUC(0-t) was 193 ng·h/mL. In addition, the “nasal AUC as percentage of intraperitoneal AUC” value in data set [3] (up to 30 minutes, 1 mg each route) was 14%. For the same compound, the “effect on the growth of A549 cells” value in the data set with A549 cells (0.2 mM, WST-8, compared to 0.2 mM FLAG peptide control) is “did not show a significant inhibitory effect”. Further, the “in vitro stability in plasma and whole blood” value in data set [4] is “not particularly labile”.

On to `[NH2][Pt]([NH2])([Cl])[Cl]` [CDDP, Cisplatin, reference compound], for which, in the data set with A549 cells (4 μM, WST-8, positive control), the “effect on the growth of A549 cells” value was “inhibited the growth”.

Turning to YKGSGFRMI [JAL‐TA9], the “cleavage of a‐Aβ42 and s‐Aβ42” value in data set [5] is listed as “cleaved”. Besides, the “effect of AEBSF on proteolytic activity” value in the data set with amyloid beta 42 (Aβ42) was “completely inhibited”.
